E coli RNAP = blocks E. coli RNA polymerase transcription. P0A8V2. fluorescence transcription assay. inhibition, %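 (tested at 10 µM)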. hit rate 0.2% among 62,000; in the data active = inhibition above about 20%
AP complement = alternative pathway complement inhibition, orthogonal assay; Human serum alternative complement pathway, LPS-coated ELISA, C3 deposition; tested in compound mixtures; inhibition, % at 5 µM; hit rate 0.08% among 62,000;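 active = inhibition above 30% in each of the two pooled mixtures holding the compound, so the lower value exceeds 30%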
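Medium: diluted human serum in Mg2+-EGTA GVB++. Assay system: human serum complement alternative pathway, C3 deposition onto LPS. Also added: Plate-bound LPS. Technique: Anti-C3 ELISA, OD 450 nm. Measure: percent inhibition. Incubation: 1 h at 37 °C. Dosing: 5 µM each compound, pools of ten, 50 µM per pool.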
D1 allo mod = D1 dopamine receptor (human) allosteric modulation. B-score at 10 µM. hit rate 5.9% among 58,000. HEK293 D1, CRE-luciferase, dopamine EC30 potentiation; actives deviate in either direction. AID 641. P21728;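 active = luminescence count or its row- and column-corrected plate score outside the 99.7% band of the plate's sample wells, on either side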
HEK293 NFkB inh = inhibitors of the PMA/ionomycin-induced NF-kB reporter in HEK293 cells; HEK-293 NF-kB luciferase reporter, luminescence; inhibition, % at 3 µM; hit rate 0.21% among 62,000; AID 465;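 active = inhibition above the mean of all tested compounds plus 3 SD, cut at about 40% in these data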
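Timing: 1 h pretreatment, 16 h stimulation, 37 °C; system: HEK-293 cells with stable firefly luciferase reporter driven by four HIV NF-kB elements; doses: 3 µM once, 0.30% DMSO; measured by: luciferase luminescence; control set: DMSO and 10 µM reference inhibitor; repeats: single test; reagent: PMA plus ionomycin mix as NF-kB-activating stimulus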
hDAT+cocaine = human DAT dopamine uptake with cocaine, either direction; B-score at 10 µM; LLC-PK1 hDAT cells, [14C]-dopamine uptake with cocaine IC80; actives deviate in either direction; hit rate 1.3% among 110,000; Q01959;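 active = Z score or B-score, a plate-position-corrected score, falls beyond the plate's 99.7% confidence bounds, in either direction; inactive = both scores lie inside the 99.7% bounds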
Numbers stand for hits; i = inactive; nt = not tested or not shown. The sample as a whole holds a higher share of hits than the screen did.

SMILES | E coli RNAP | AP complement | D1 allo mod | HEK293 NFkB inh | hDAT+cocaine
COc1ccc(OC)c(S(=O)(=O)N2CCN(C)CC2)c1 | i | i | i | i | i
COc1ccccc1N1CCN(C(=O)CCNS(=O)(=O)c2ccc(Br)s2)CC1 | i | i | i | i | -3.93
Nc1nncn1C(=O)c1cccs1 | i | i | i | i | 2.79
c1ccc(CN2CCN(CCCNc3ccc4nnc(-c5ccccc5)n4n3)CC2)cc1 | i | i | -5.6 | i | i
CCN(c1nc(N)c(C(=O)N=C(N)N)nc1Cl)C(C)C | nt | nt | nt | nt | i
O=C(Nc1ccc(Cl)c(Cl)c1)N1CC=CCC1 | nt | i | i | i | i
CCCc1cc(=O)oc2cc(OCC(=O)Nc3ccc4c(c3)OCCO4)ccc12 | nt | nt | nt | nt | i
CC(C)(C)C(=O)Nc1ccc(-c2cn3ccsc3n2)cc1 | i | i | -5.4 | i | nt
CCOC(=O)C1=C(C)NC(=O)NC1c1ccc(C)o1 (stereo unspecified) | i | i | i | i | i
CCN(c1ccc(NC(=O)COC(=O)c2ccc3ccccc3n2)cc1)C(C)C | nt | nt | nt | nt | -2.75
O=C(CC(Nc1ccccc1)C(=O)O)c1ccccc1 (stereo unspecified) | i | i | nt | i | 2.9
Cc1cccc(N2CCN(S(=O)(=O)c3ccc4c(c3)CCN4C(=O)CCC(=O)O)CC2C)c1 (stereo unspecified) | nt | nt | nt | nt | i
Cc1cc(C)c2nc(N3CCC(C(=O)N4CCN(C(=O)c5ccco5)CC4)CC3)sc2c1 | nt | nt | nt | nt | 3.7
Cc1c(C(=O)NCCN2CCOCC2)oc2ccc(S(=O)(=O)N3CCCCCC3)cc12 | i | i | i | i | 2.04
CC(CCc1ccco1)NC(=O)c1cc2c(-c3ccccc3F)nn(C)c2s1 (stereo unspecified) | i | i | i | i | 2.93
CCOC(=O)C1=C(C)NC(=S)NC1c1ccc(-c2cccc(Cl)c2C)o1 (stereo unspecified) | nt | nt | nt | nt | -8.71
O=C(c1cc2n(n1)C(C(F)(F)F)CC(c1ccc(F)cc1)N2)N1CCCC1 (stereo unspecified) | i | i | i | i | i
O=P(CCCCCCCCCP(=O)(c1ccccc1)c1ccccc1)(c1ccccc1)c1ccccc1 | nt | nt | nt | nt | 2.91
O=S(=O)(c1cnc[nH]1)N1CCc2ccccc21 | i | i | i | i | i
Cc1nc2c(c(=O)n1CCC(C)C)c1nc3ccccc3nc1n2Cc1ccc2c(c1)OCO2 | i | i | 8.8 | i | i
CC(=O)Nc1ccc(C(=O)CSc2nnnn2C(C)C)cc1 | i | i | nt | i | i
COc1ccc(C(=O)Oc2ccc(=O)n(-c3ccccc3)n2)cc1 | nt | nt | nt | nt | i
CCC(C)Nc1nc2c(c(=O)n(C)c(=O)n2C)n1Cc1cccc(C)c1 (stereo unspecified) | nt | nt | i | i | i
O=P(COCCOCP(=O)(c1ccccc1)c1ccccc1)(c1ccccc1)c1ccccc1 | nt | nt | nt | nt | i
CC(C)(C)N1C(=O)Cc2c1nc(N)c1c(N)nc(N3CCCCC3CO)c(C#N)c21 (stereo unspecified) | i | i | i | i | -4.2
SMILES | E coli RNAP | AP complement | D1 allo mod | HEK293 NFkB inh | hDAT+cocaine
CCn1c(SCC(=O)Nc2ccc3c(c2)c2ccccc2n3CC)nnc1-c1cnccn1 | i | i | nt | i | 2.5
CCCCNc1oc(-c2cccs2)nc1S(=O)(=O)c1ccccc1 | nt | nt | nt | nt | i
COc1cccc(NC(=O)C2CCCN(S(=O)(=O)c3ccc(-n4cnnn4)cc3)C2)c1 (stereo unspecified) | i | i | -4.1 | i | i
COc1ccc(C(=O)Nc2ccc(C)cn2)c(OC)c1 | i | i | -9.49 | i | i
COC(=O)c1ccc(NC(=O)c2ccccc2SC)cc1 | nt | nt | nt | nt | 3.3
c1ccc(N2CCN(c3nc4cc5c(cc4s3)OCCO5)CC2)cc1 | i | i | nt | i | i
CCOC(=O)CCn1nnc(N)n1 | i | i | -4.2 | i | i
Cc1ccc(C(=O)Nc2c3c(nn2C(C)(C)C)CS(=O)(=O)C3)cc1C | i | i | -2.92 | i | i
O=C1OCCC1Sc1nnnn1-c1ccccc1 (stereo unspecified) | nt | nt | nt | nt | i
CC1CCCC(NC(=O)CN(C)S(=O)(=O)c2cccc3cccnc23)C1C (stereo unspecified) | i | i | nt | i | i
Cc1cccnc1Nc1nc(-c2ccc(O)cc2)cs1 | nt | nt | nt | nt | 4.63
COc1ccc(-c2csc(NC(CO)c3nc4ccccc4n3CCOCCO)n2)cc1 (stereo unspecified) | nt | nt | nt | nt | i
CCC1=Nc2cc(C(=O)O)ccc2Sc2ccccc21 | nt | nt | nt | nt | i
COc1ccc(C(=O)NC(=S)N2CCCCC2)cc1 | nt | nt | nt | nt | i
CCN(CC)C(=O)CSc1nc2sc(C)c(C)c2c(=O)[nH]1 | i | i | nt | i | 3.5
Cc1ccc(S(=O)(=O)NCC(=O)OC(C)C(=O)Nc2ncc(Cl)cc2Cl)cc1 (stereo unspecified) | nt | nt | nt | nt | i
CC1CCc2cccc3c2N1c1cc(C#N)c(C#N)cc1O3 (stereo unspecified) | i | i | i | i | i
COCCCn1c(=NC(=O)c2ccncc2)c(C#N)cc2c(=O)n3cccc(C)c3nc21 | i | i | i | i | i
CCC(C)Nc1nc(OCC(F)(F)F)nc(OCC(F)(F)F)n1 (stereo unspecified) | i | i | i | i | i
CC(C)(C)c1csc(NC(=O)c2ccc(Cl)s2)n1 | nt | nt | i | i | -2.63
COc1ccc(O)c(-c2[nH]ncc2C(=O)c2ccccc2C)c1 | i | i | i | i | i
COCOc1ccc(-c2oc3c(C/C=C(\C)CCC=C(C)C)ccc(O)c3c(=O)c2OCOC)c(OCOC)c1 | nt | nt | nt | nt | i
N#CC1=C(N)Oc2n[nH]c(-c3ccc(F)cc3)c2C1c1cccnc1 (stereo unspecified) | i | i | 4.82 | i | i
COc1ccc(S(=O)(=O)n2nc(-c3cc(OC)c(OC)c(OC)c3)cc2N)cc1OC | i | i | i | i | i
Cc1oc2cc3c(C(=O)OCCN(C)C)c(C)oc3cc2c1C(=O)OCCN(C)C | i | i | -3.39 | 77.6 | nt
SMILES | E coli RNAP | AP complement | D1 allo mod | HEK293 NFkB inh | hDAT+cocaine
Cc1cc(C(=O)CSc2nc3ccccc3o2)c(C)n1CC1CCCO1 (stereo unspecified) | nt | nt | nt | nt | i
Cc1cccc(NC(=O)CCN2CCOCC2)c1 | i | 38.3 | i | i | i
COc1ccccc1OCC(O)Cn1c(=N)n(CCN2CCCCC2)c2ccccc21 (stereo unspecified) | nt | nt | -2.5 | i | i
CCCCCCC(c1c(C)n(C)n(-c2ccccc2)c1=O)c1c(C)n(C)n(-c2ccccc2)c1=O | i | i | i | i | 3.17
CN1CCc2c(sc3c2c(=O)n(-c2cccc(Cl)c2)c2nncn32)C1 | i | i | i | i | i
O=C(NC1CC1)C1=C[C@@H](C2CC2)C[C@@H](OCc2ccc(CO)cc2)O1 | nt | nt | nt | nt | i
Cc1ccc(S(=O)(=O)N(C)c2ccc(C(=O)N3CCN(Cc4ccc5c(c4)OCO5)CC3)cc2)cc1 | nt | nt | nt | nt | i
CCOc1ccccc1NC(=O)c1cccc(NC(=O)c2ccco2)c1 | i | i | i | 41.8 | i
Cc1ccc(S(=O)(=O)NCC(C)NS(=O)(=O)c2ccc(C)cc2)cc1 (stereo unspecified) | i | i | i | i | -8.2
O=C(c1ccc2c(c1)N(Cc1ccccc1)C(=O)c1ccccc1S2)N1CCCC1 | nt | nt | nt | nt | 3.32
NC(=O)C1CCN(c2ncnc3c(-c4ccccc4)nsc23)CC1 | i | i | i | i | -7.19
CNC(=O)c1ccsc1NC(=O)c1ccccc1 | i | i | 17 | i | i
CC1(C)CC(=O)C=C(c2ccc3[nH]ccc3c2)C1 | nt | nt | nt | nt | i
O=C1OCCC1Sc1nnc(-c2ccc3c(c2)OCO3)n1-c1ccccc1 (stereo unspecified) | i | i | -3.81 | i | i

Screening results as filed in PubChem BioAssay.
